# Measurements of several laboratories.
# Protocols differ between the studies behind these lines.
# Target: TGF-beta receptor type-1 (TGFBR1, Homo sapiens, UniProt P36897)
# One construct used (P36897 1-503): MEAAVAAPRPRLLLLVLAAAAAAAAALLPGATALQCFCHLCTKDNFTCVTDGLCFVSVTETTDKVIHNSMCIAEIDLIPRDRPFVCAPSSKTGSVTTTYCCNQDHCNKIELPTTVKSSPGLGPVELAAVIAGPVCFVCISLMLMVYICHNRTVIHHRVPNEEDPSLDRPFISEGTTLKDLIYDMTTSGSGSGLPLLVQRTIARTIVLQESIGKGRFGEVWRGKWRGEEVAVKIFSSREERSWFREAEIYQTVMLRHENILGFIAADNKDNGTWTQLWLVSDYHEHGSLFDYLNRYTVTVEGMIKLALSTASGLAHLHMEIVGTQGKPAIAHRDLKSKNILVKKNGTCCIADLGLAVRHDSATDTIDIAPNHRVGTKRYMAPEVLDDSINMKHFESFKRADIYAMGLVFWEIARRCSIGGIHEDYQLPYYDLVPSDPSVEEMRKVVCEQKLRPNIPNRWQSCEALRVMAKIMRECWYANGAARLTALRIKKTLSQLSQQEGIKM
Compound,read-out,action,method,tested at,quantity,value
O=C(O)c1cc(-c2ccc(C3CCNCC3)cc2)c2ccc(-c3ccc(C(F)(F)F)cc3)cc2c1,cell-free assay,,competition with immobilised ligand,1 µM,remaining binding,81%
Fc1ccc(-c2ncn(-c3ccc(-c4ccccc4)cc3)c2-c2ccncc2)cc1,cell-free assay,,TR-FRET,1 µM,inhibition,15%
COc1cc(-c2cc(-c3ccc(N4CCNCC4)cc3)cnc2C)cc(OC)c1OC,enzyme activity,inhibitor,,0.1 µM,inhibition,3%
CO[C@H]1CC[C@H](CNc2ccc(S(=O)(=O)NC(=O)c3ccc(N4CCN(CC5=C(c6ccc(Cl)cc6)CC(C)(C)CC5)CC4)cc3Oc3cnc4[nH]ccc4c3)cc2[N+](=O)[O-])CC1,cell-free assay,,competition with immobilised ligand,1 µM,remaining binding,84%
COc1cc2ncnc(Nc3ccc(F)c(Cl)c3)c2cc1OCCCN1CCOCC1,cell-free assay,,,0.5 µM,remaining signal,99.6%
NS(=O)(=O)c1cc(NC(=O)Cc2ccccc2)ccc1Oc1cccc(Cl)c1,cell-free assay,,competition with immobilised ligand,1 µM,remaining binding,100%
Fc1ccc(-c2ncn(-c3ccc4ccccc4c3)c2-c2ccncc2)cc1,cell-free assay,,TR-FRET,1 µM,inhibition,14%
Cc1ccc(C(=O)Nc2ccc(CN3CCN(C)CC3)c(C(F)(F)F)c2)cc1C#Cc1cnc2cccnn12,cell-free assay,,,23.5 nM,remaining signal,98%
CSc1cccnc1N1CCN(Cc2nc3ccccc3[nH]2)CC1,cell-free assay,,competition with immobilised ligand,1 µM,remaining binding,100%
CC(C)(C)c1nc2c(s1)c1nc(N)ncc1c1ccc(NS(=O)(=O)c3c(F)cccc3F)c(F)c12,enzyme activity,inhibitor,radiometric,1 µM,remaining activity,102%
COc1cc(Cl)c(C(=O)N[C@@H](CN[C@H]2CC[C@@H](N)CC2)Cc2ccc(C#N)cc2)cc1-c1ccc(CN[C@H](C)c2ccc(C)cc2)o1,enzyme activity,inhibitor,,1 µM,remaining activity,103%
Nc1ncnc2occ(-c3ccc(NC(=O)Nc4cc(C(F)(F)F)ccc4F)cc3)c12,cell-free assay,,,20 µM,remaining signal,52%
C#Cc1cccc(Nc2ncnc3cc(OCCOC)c(OCCOC)cc23)c1,cell-free assay,,,0.5 µM,remaining signal,99.1%
Cc1ccc(NC(=O)c2ccc(C)c(C(F)(F)F)c2)cc1C#Cc1nn(C2CCC(O)CC2)c2ncnc(N)c12 (stereo not shown),cell-free assay,,,10 µM,remaining signal,105%
CC(=O)C1=C(C)N(c2cccc(C(F)(F)F)c2)C(=O)N[C@@H]1c1ccc(C#N)nc1,cell-free assay,,competition with immobilised ligand,1 µM,remaining binding,99.2%
Cc1cccc(-c2[nH]c(C(C)(C)C)nc2-c2ccc3c(c2)OCO3)n1,cell-free assay,,,0.5 µM,remaining signal,35.8%
O=C(NS(=O)(=O)c1ccc(NCC2CCOCC2)c([N+](=O)[O-])c1)c1ccc(N2CCN(Cc3ccc(C(F)(F)F)cc3-c3ccc(Cl)cc3)CC2)cc1Oc1cnc2[nH]ccc2c1,cell-free assay,,competition with immobilised ligand,1 µM,remaining binding,93%
c1ccc(-c2[nH]ncc2-c2ccnc3ccccc23)nc1,cell-free assay,,,0.5 µM,remaining signal,41.6%
CN(C)c1ncnc(-c2ccc3nc(Nc4cc(CN5CCN(C(=O)CC(F)(F)F)CC5)ccn4)[nH]c3c2)c1Cl,cell-free assay,,competition with immobilised ligand,1 µM,remaining binding,100%
Cc1cnc(NC2CCOCC2)nc1-n1cnc(C(=O)NC(CN)c2cc(F)cc(Cl)c2)c1 (stereo not shown),enzyme activity,inhibitor,radiometric,1 µM,remaining activity,98%
Cc1ccc(NC(=O)c2ccc(CN3CCN(C)CC3)cc2)cc1Nc1nc(-c2cccnc2)cs1,cell-free assay,,,0.5 µM,remaining signal,98.5%
CCN(CC)c1ccc(C2=NNC(=O)CC2C)cc1[N+](=O)[O-] (stereo not shown),enzyme activity,inhibitor,,10 µM,remaining activity,89%
COc1cccc(F)c1Cn1cnc(-c2ccc(F)cc2)c1-c1ccncc1,cell-free assay,,TR-FRET,1 µM,inhibition,20%
CS(=O)(=O)Nc1cccc(-c2csc(NC(=O)CSc3nc4nccnc4c(=O)n3CCc3ccccc3)n2)c1,enzyme activity,inhibitor,,10 µM,inhibition,5%
Fc1ccc(-c2c(-c3ccncc3)ncn2-c2ccc3ccccc3c2)cc1,cell-free assay,,TR-FRET,1 µM,inhibition,21%
O=C(Nc1cnn(-c2csc(C(=O)NC3COC3)c2)c1)Nc1c(F)cccc1Cl,enzyme activity,inhibitor,,5 µM,remaining activity,97.4%
Fc1ccc(-c2ncn(-c3ccccc3)c2-c2ccncc2)cc1,cell-free assay,,TR-FRET,1 µM,inhibition,31%
CCCCN(CCCC)C(=O)CN1C[C@H](c2cc(OC)c3c(c2)OCO3)[C@@H](C(=O)O)[C@@H]1CC(C)(C)CCC,cell-free assay,,competition with immobilised ligand,1 µM,remaining binding,98.6%
